Results: ChEMBL document CHEMBL1131198, “From micromolar to nanomolar affinity: a systematic approach to identify the binding site of CGRP at the human calcitonin gene-related peptide 1 receptor” (J Med Chem, 1998)
Numbered stars: 1 amine (or outer) side, 2 acyl side, 3 side chain; on linkers, the order of the positions; unused ones are H or OH. Square brackets hold non-standard residues; d marks the D form. Peptide text beside a SMILES is read from it. X1 = O=C(C1(c2ccccc2)CC1CN[*:1])[*:2]; Hyp = O=C(O)[C@@H]1C[C@@H](O)CN1; Tic = O=C(O)[C@@H]1Cc2ccccc2CN1; X2 = O=C(C1CC1CN[*:1])[*:2]; Aib = CC(C)(N)C(=O)O

Columns and labels:
[1] = target: Calcitonin gene-related peptide type 1 receptor (Homo sapiens, UniProt O60894+Q16602); test: (§1) CGRP1 receptor affinity on human neuroblastoma cells SK-N-MC, which selectively express the human CGRP1 receptor.
Calcitonin gene-related peptide type 1 receptor (Homo sapiens, UniProt O60894+Q16602), sequence (Q16602 whole entry, one chain of several): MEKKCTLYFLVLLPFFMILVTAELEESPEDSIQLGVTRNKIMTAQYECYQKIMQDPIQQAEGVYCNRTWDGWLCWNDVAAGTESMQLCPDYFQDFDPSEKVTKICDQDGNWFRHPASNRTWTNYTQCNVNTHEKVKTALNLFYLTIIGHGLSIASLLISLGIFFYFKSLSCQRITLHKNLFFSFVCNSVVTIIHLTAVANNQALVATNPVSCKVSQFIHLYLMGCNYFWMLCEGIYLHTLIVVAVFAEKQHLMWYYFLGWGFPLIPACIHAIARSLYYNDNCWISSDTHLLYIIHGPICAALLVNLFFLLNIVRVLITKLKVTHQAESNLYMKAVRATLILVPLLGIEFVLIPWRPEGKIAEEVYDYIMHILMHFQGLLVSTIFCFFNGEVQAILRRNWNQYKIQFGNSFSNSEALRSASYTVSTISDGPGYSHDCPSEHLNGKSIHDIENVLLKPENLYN
Outline: (§2)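 SK-N-MC membranes (cells grown in DMEM, detached with PBS/0.02% EDTA, homogenized, pellet in Tris buffer pH 7.40 with 1% BSA, 0.1% bacitracin, stored -80 °C) diluted 1:10 in assay buffer (50 mM Tris, 150 mM NaCl, 5 mM MgCl2, 1 mM EDTA, pH 7.40).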

[2] = target: Calcitonin gene-related peptide type 1 receptor (Homo sapiens, UniProt Q16602); test: as §1; outline: as §2
Calcitonin gene-related peptide type 1 receptor (Homo sapiens, UniProt Q16602), sequence (Q16602 whole entry): as the sequence (Q16602 whole entry, one chain of several) above

CC(C)[C@H](NC(=O)[C@H](CC(=O)O)NC(=O)[C@@H](NC(=O)[C@@H]1CCCN1C(=O)[C@@H](NC(=O)[C@@H](N)Cc1ccccc1)C(C)C)[C@@H](C)O)C(=O)NCC(=O)N1CCCC[C@H]1C(=O)N[C@@H](Cc1ccccc1)C(=O)N[C@@H](C)C(=O)N[C@@H](Cc1ccccc1)C(=O)O
IC50 [1]: 0.91 µM

CC(C)[C@H](NC(=O)[C@@H](CC(N)=O)NC(=O)[C@@H](NC(=O)[C@@H]1CCCN1C(=O)[C@@H](NC(=O)[C@@H](N)Cc1ccc(O)cc1)C(C)C)[C@@H](C)O)C(=O)NCC(=O)N[C@@H](CO)C(=O)N[C@@H](CCC(=O)O)C(=O)N[C@@H](C)C(=O)N[C@@H](Cc1ccccc1)C(=O)O
IC50 [1]: > 100 µM

CC(C)[C@H](NC(=O)[C@H](CC(=O)O)NC(=O)[C@@H](NC(=O)[C@@H]1CCCN1C(=O)[C@@H](NC(=O)[C@@H](N)Cc1ccccc1)C(C)C)[C@@H](C)O)C(=O)NCC(=O)N1CCC[C@H]1C(=O)N[C@@H](Cc1ccccc1)C(=O)N[C@@H](C)C(=O)N[C@@H](Cc1ccccc1)C(=O)O
IC50 [1]: 0.029 µM

CC(C)[C@H](NC(=O)[C@H](CC(=O)O)NC(=O)[C@@H](NC(=O)[C@@H]1CCCN1C(=O)[C@@H](NC(=O)[C@@H](N)Cc1ccccc1)C(C)C)[C@@H](C)O)C(=O)NCC(=O)N1C[C@H](O)C[C@H]1C(=O)N[C@@H](Cc1ccccc1)C(=O)N[C@@H](C)C(=O)N[C@@H](Cc1ccccc1)C(=O)O
IC50 [1]: 0.62 µM

CC(C)[C@H](NC(=O)[C@H](CC(N)=O)NC(=O)[C@@H](NC(=O)[C@@H]1CCCN1C(=O)[C@H](NC(=O)[C@@H](N)Cc1ccc(O)cc1)C(C)C)[C@@H](C)O)C(=O)NCC(=O)N[C@@H](CO)C(=O)N[C@@H](CCC(=O)O)C(=O)N[C@@H](C)C(=O)N[C@@H](Cc1ccccc1)C(=O)O
IC50 [2]: 19 µM

CC(C)[C@H](NC(=O)[C@H](CC(N)=O)NC(=O)[C@@H](NC(=O)[C@@H]1CCCN1C(=O)[C@@H](NC(=O)[C@@H](N)Cc1ccc(O)cc1)C(C)C)[C@@H](C)O)C(=O)NCC(=O)N[C@@H](CO)C(=O)N[C@@H](CCC(=O)O)C(=O)N[C@H](C)C(=O)N[C@@H](Cc1ccccc1)C(=O)O
IC50 [1]: > 100 µM

CC(C)[C@H](NC(=O)[C@H](CC(N)=O)NC(=O)[C@H](NC(=O)[C@@H]1CCCN1C(=O)[C@@H](NC(=O)[C@@H](N)Cc1ccc(O)cc1)C(C)C)[C@@H](C)O)C(=O)NCC(=O)N[C@@H](CO)C(=O)N[C@@H](CCC(=O)O)C(=O)N[C@@H](C)C(=O)N[C@@H](Cc1ccccc1)C(=O)O
IC50 [2]: No displacement

CC(C)[C@H](NC(=O)[C@H](CC(N)=O)NC(=O)[C@@H](NC(=O)[C@@H]1CCCN1C(=O)[C@@H](NC(=O)[C@@H](N)Cc1ccc(O)cc1)C(C)C)[C@@H](C)O)C(=O)NCC(=O)N[C@@H](CO)C(=O)N[C@H](CCC(=O)O)C(=O)N[C@@H](C)C(=O)N[C@@H](Cc1ccccc1)C(=O)O
IC50 [2]: No displacement

CC(C)[C@H](NC(=O)[C@H](CC(N)=O)NC(=O)[C@@H](NC(=O)[C@@H]1CCCN1C(=O)[C@@H](NC(=O)[C@@H](N)Cc1ccc(O)cc1)C(C)C)[C@@H](C)O)C(=O)NCC(=O)N[C@@H](CO)C(=O)N[C@@H](CCC(=O)O)C(=O)N[C@@H](C)C(=O)N[C@H](Cc1ccccc1)C(=O)O
IC50 [2]: No displacement

CC(C)[C@H](NC(=O)[C@H](CC(N)=O)NC(=O)[C@@H](NC(=O)[C@@H]1CCCN1C(=O)[C@@H](NC(=O)[C@@H](N)Cc1ccc(O)cc1)C(C)C)[C@@H](C)O)C(=O)NCC(=O)N[C@H](CO)C(=O)N[C@@H](CCC(=O)O)C(=O)N[C@@H](C)C(=O)N[C@@H](Cc1ccccc1)C(=O)O
IC50 [1]: > 100 µM

CC(C)[C@H](NC(=O)[C@H](CC(N)=O)NC(=O)[C@@H](NC(=O)[C@@H]1CCCN1C(=O)[C@@H](NC(=O)[C@H](N)Cc1ccc(O)cc1)C(C)C)[C@@H](C)O)C(=O)NCC(=O)N[C@@H](CO)C(=O)N[C@@H](CCC(=O)O)C(=O)N[C@@H](C)C(=O)N[C@@H](Cc1ccccc1)C(=O)O
IC50 [1]: 80 µM

CC(C)[C@H](NC(=O)[C@@H](N)Cc1ccc(O)cc1)C(=O)N1CCC[C@H]1C(=O)N[C@H](C(=O)N[C@@H](CC(N)=O)C(=O)N[C@@H](C(=O)NCC(=O)N[C@@H](CO)C(=O)N[C@@H](CCC(=O)O)C(=O)N[C@@H](C)C(=O)N[C@@H](Cc1ccccc1)C(=O)O)C(C)C)[C@@H](C)O
IC50 [2]: No displacement

CC(C)[C@H](NC(=O)[C@H](CC(N)=O)NC(=O)[C@@H](NC(=O)[C@@H]1CCCN1C(=O)[C@@H](NC(=O)[C@@H](N)Cc1ccc(O)cc1)C(C)C)[C@@H](C)O)C(=O)NCC(=O)N[C@@H](CO)C(=O)N[C@@H](CCC(=O)O)C(=O)N[C@@H](C)C(=O)N[C@@H](Cc1ccccc1)C(=O)O
IC50 [1]: 3 µM

CC(C)[C@H](NC(=O)[C@H](CC(=O)O)NC(=O)[C@@H](NC(=O)[C@@H]1CCCN1C(=O)[C@@H](NC(=O)[C@@H](N)Cc1ccccc1)C(C)C)[C@@H](C)O)C(=O)NCC(=O)NC(C)(C)C(=O)N[C@@H](Cc1ccccc1)C(=O)N[C@@H](C)C(=O)N[C@@H](Cc1ccccc1)C(=O)O (H-FVPTDVG[Aib]FAF-OH)
IC50 [1]: 0.17 µM

CC(C)[C@H](NC(=O)[C@H](CC(=O)O)NC(=O)[C@@H](NC(=O)[C@@H]1CCCN1C(=O)[C@@H](NC(=O)[C@@H](N)Cc1ccccc1)C(C)C)[C@@H](C)O)C(=O)NCC(=O)N1Cc2ccccc2C[C@H]1C(=O)N[C@@H](Cc1ccccc1)C(=O)N[C@@H](C)C(=O)N[C@@H](Cc1ccccc1)C(N)=O (H-FVPTDVG[Tic]FAF-NH2)
IC50 [2]: 0.146 µM

CC(C)[C@H](NC(=O)[C@H](CC(=O)O)NC(=O)[C@@H](NC(=O)[C@@H]1CCCN1C(=O)[C@@H](NC(=O)[C@@H](N)Cc1ccccc1)C(C)C)[C@@H](C)O)C(=O)NCC(=O)NCC1CC1(C(=O)N[C@@H](Cc1ccccc1)C(=O)N[C@@H](C)C(=O)N[C@@H](Cc1ccccc1)C(=O)O)c1ccccc1 (stereo partly specified) (H-FVPTDVG[X1]FAF-OH)
IC50 [1]: > 3 µM

CC(C)[C@H](NC(=O)[C@H](CC(=O)O)NC(=O)[C@@H](NC(=O)[C@@H]1CCCN1C(=O)[C@@H](NC(=O)[C@@H](N)Cc1ccccc1)C(C)C)[C@@H](C)O)C(=O)NCC(=O)NCC1CC1C(=O)N[C@@H](Cc1ccccc1)C(=O)N[C@@H](C)C(=O)N[C@@H](Cc1ccccc1)C(=O)O (stereo partly specified) (H-FVPTDVG[X2]FAF-OH)
IC50 [1]: > 3 µM

C[C@H](NC(=O)[C@@H](N)Cc1ccc(O)cc1)C(=O)N[C@@H](Cc1ccccc1)C(=O)O (H-Tyr-Ala-Phe-OH)
IC50 [2]: No displacement

CC(C)[C@H](NC(=O)[C@@H](N)Cc1ccc(O)cc1)C(=O)N1CCC[C@H]1C(=O)O (H-Tyr-Val-Pro-OH)
IC50 [2]: No displacement

C[C@H](NC(=O)[C@H](CCC(=O)O)NC(=O)[C@@H](N)Cc1ccc(O)cc1)C(=O)N[C@@H](Cc1ccccc1)C(=O)O (H-YEAF-OH)
IC50 [2]: No displacement

CC(C)[C@H](NC(=O)[C@@H](N)Cc1ccc(O)cc1)C(=O)N1CCC[C@H]1C(=O)N[C@H](C(=O)O)[C@@H](C)O (H-YVPT-OH)
IC50 [2]: No displacement

CC(C)[C@H](NC(=O)[C@H](CC(N)=O)NC(=O)[C@@H](NC(=O)[C@@H]1C[C@@H](O)CN1C(=O)[C@@H](NC(=O)[C@@H](N)Cc1ccc(O)cc1)C(C)C)[C@@H](C)O)C(=O)NCC(=O)N[C@@H](CO)C(=O)N[C@@H](CCC(=O)O)C(=O)N[C@@H](C)C(=O)N[C@@H](Cc1ccccc1)C(=O)O (H-YV[Hyp]TNVGSEAF-OH)
IC50 [1]: 9 µM

Ac-FVPTDVGAFAF-OH
IC50 [1]: 0.205 µM

Ac-FVPTNVGSEAF-OH
IC50 [1]: 4.5 µM

Ac-PTDVGAFAF-OH
IC50 [1]: 0.49 µM

Ac-VPTDVGAFAF-OH
IC50 [1]: 0.3 µM

H-AVPTNVGSEAF-OH
IC50 [1]: 24 µM

H-FPPTNVGSEAF-OH
IC50 [1]: 3.4 µM

H-FVPPNVGSEAF-OH
IC50 [1]: > 10 µM

H-FVPTDVGAFAF-OH
IC50 [1]: 0.159 µM

H-FVPTDVGAHAF-OH
IC50 [1]: 0.36 µM

H-FVPTDVGPEAF-OH
IC50 [1]: 0.47 µM

H-FVPTDVGSEAF-OH
IC50 [1]: > 3 µM

H-FVPTDVGSQAF-OH
IC50 [1]: 1.2 µM

H-FVPTNPGSEAF-OH
IC50 [1]: > 10 µM

H-FVPTNVGPEAF-OH
IC50 [1]: 0.28 µM

H-FVPTNVGSEAF-OH
IC50 [1]: 3 µM

H-FVPTNVGSEPF-OH
IC50 [1]: > 10 µM

H-FVPTNVGSKAF-OH
IC50 [1]: 2.7 µM

H-FVPTNVGSPAF-OH
IC50 [1]: > 10 µM

H-FVPTNVPSEAF-OH
IC50 [1]: > 10 µM

H-FVPTPVGSEAF-OH
IC50 [1]: 4.5 µM

H-ILSSTNVGSEAF-OH
IC50 [1]: 10 µM

H-NFVPRSKISPEAF-OH
IC50 [1]: 10 µM

H-NFVPRSKISPQGY-OH
IC50 [1]: 10 µM

H-NFVPTNVGSNTY-OH
IC50 [1]: 10 µM

H-NFVPTNVGSQGY-OH
IC50 [1]: 10 µM

H-NVAPRSKISPEAF-OH
IC50 [1]: 10 µM

H-NVAPTNVGSEAF-OH
IC50 [1]: 10 µM

H-NVAPTNVGSQGY-OH
IC50 [1]: 10 µM

H-PTDVGAFAF-OH
IC50 [1]: 0.22 µM

H-VPTDVGAFAF-OH
IC50 [1]: 0.2 µM

H-YAPTNVGSEAF-OH
IC50 [1]: 8 µM

H-YFPTNVGSEAF-OH
IC50 [1]: 14 µM

H-YGSEAF-OH
IC50 [2]: No displacement

H-YNVGSEAF-OH
IC50 [2]: No displacement

H-YPTNVGSEAF-OH
IC50 [1]: 24 µM

H-YSEAF-OH
IC50 [2]: No displacement

H-YTNVGSEAF-OH
IC50 [1]: 18 µM

H-YVATNVGSEAF-OH
IC50 [2]: No displacement

H-YVFTNVGSEAF-OH
IC50 [1]: 45 µM

H-YVGSEAF-OH
IC50 [2]: No displacement

H-YVPANVGSEAF-OH
IC50 [2]: No displacement

H-YVPFNVGSEAF-OH
IC50 [2]: No displacement

H-YVPSNVGSEAF-OH
IC50 [1]: > 100 µM

H-YVPTAVGSEAF-OH
IC50 [1]: > 100 µM

H-YVPTDVGSEAF-OH
IC50 [1]: 5 µM

H-YVPTFVGSEAF-OH
IC50 [1]: 70 µM

H-YVPTLVGSEAF-OH
IC50 [1]: 7 µM

H-YVPTN-OH
IC50 [2]: No displacement

H-YVPTNAGSEAF-OH
IC50 [2]: No displacement

H-YVPTNVGAEAF-OH
IC50 [1]: 4 µM

H-YVPTNVGSAAF-OH
IC50 [1]: > 10 µM

H-YVPTNVGSEAY-OH
IC50 [1]: 32 µM

H-YVPTNVGSEGF-OH
IC50 [1]: 51 µM

H-YVPTNVGSFAF-OH
IC50 [1]: 4.79 µM

H-YVPTNVGSHAF-OH
IC50 [1]: 4.28 µM

H-YVPTNVGSKAF-OH
IC50 [1]: 6.5 µM

H-YVPTNVGSLAF-OH
IC50 [1]: 8.55 µM

H-YVPTNVGSQAF-OH
IC50 [1]: 6.9 µM

H-YVPTQVGSEAF-OH
IC50 [1]: 95 µM
